According to ChEMBL document CHEMBL1926536, “Synthesis, molecular modeling studies and biological evaluation of fluorine substituted analogs of GW 501516” (Bioorg Med Chem, 2011):

Experiments:
[1] = molecular target: T1, Peroxisome proliferator-activated receptor delta (Homo sapiens, UniProt Q03181); test: Agonist activity at human PPARdelta ligand binding domain expressed in COS-1 cells after 24 hrs by luciferase reporter gene-based luminometric analysis; format: cell-based
T1 sequence (Q03181 whole entry): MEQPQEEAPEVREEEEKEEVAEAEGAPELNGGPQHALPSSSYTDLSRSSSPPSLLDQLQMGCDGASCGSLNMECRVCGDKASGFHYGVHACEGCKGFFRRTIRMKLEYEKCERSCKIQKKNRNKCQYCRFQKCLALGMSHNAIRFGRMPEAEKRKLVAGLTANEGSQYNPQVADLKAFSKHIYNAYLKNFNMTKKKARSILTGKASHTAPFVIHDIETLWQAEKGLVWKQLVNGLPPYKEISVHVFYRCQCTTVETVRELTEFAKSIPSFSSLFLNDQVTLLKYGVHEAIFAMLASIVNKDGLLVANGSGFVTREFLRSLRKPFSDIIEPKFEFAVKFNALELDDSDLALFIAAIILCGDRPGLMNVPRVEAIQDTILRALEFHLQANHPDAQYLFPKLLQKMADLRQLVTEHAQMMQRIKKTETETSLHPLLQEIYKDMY

[2] = molecular target: T2, Peroxisome proliferator-activated receptor alpha (Homo sapiens, UniProt Q07869); test: Agonist activity at human PPARalpha ligand binding domain expressed in COS-1 cells co-transfected with Gal4 after 24 hrs by luciferase reporter gene assay; format: cell-based
T2 sequence (Q07869 whole entry): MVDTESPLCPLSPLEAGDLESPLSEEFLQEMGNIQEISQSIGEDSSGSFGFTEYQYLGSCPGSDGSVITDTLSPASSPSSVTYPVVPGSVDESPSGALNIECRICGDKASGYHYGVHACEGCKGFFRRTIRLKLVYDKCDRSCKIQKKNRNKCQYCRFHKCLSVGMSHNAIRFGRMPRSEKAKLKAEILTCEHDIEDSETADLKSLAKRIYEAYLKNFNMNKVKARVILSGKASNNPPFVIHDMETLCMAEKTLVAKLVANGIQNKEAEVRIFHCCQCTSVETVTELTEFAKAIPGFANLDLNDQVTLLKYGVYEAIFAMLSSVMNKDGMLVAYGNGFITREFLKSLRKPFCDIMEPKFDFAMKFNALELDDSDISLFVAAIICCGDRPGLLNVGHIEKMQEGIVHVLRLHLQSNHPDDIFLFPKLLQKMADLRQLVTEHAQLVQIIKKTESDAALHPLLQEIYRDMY

[3] = molecular target: T3, Peroxisome proliferator-activated receptor gamma (Homo sapiens, UniProt P37231); format: cell-based, COS-1
T3 sequence (P37231 whole entry): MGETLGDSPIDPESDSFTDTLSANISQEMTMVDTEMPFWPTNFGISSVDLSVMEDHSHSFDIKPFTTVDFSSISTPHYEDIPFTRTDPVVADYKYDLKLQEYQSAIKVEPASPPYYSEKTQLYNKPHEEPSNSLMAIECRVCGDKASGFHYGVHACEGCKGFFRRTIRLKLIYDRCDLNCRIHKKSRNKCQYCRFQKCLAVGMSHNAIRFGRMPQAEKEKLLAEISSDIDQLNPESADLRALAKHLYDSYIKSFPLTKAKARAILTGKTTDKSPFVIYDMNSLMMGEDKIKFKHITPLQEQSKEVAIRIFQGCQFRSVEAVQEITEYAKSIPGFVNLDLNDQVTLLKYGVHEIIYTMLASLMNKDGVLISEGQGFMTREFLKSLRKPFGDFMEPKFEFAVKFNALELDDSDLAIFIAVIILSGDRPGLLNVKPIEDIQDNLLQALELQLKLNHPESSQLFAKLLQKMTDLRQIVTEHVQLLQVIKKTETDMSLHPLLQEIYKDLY

[4] = Induction of [14C]oleic acid oxidation in a human myotubes after 4 days by beta liquid scintillation counting; format: functional
How it was run: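 Satellite cells from human abdominal muscle biopsies of healthy donors, differentiated to myotubes for 7 days in DMEM (5.5 mM glucose) with 2% FCS and 25 pM insulin. Then [1-14C]oleic acid (1 µCi/mL, 100 µM) in DPBS with 10 mM HEPES and 1 mM L-carnitine, 4 h at 37 °C. Trapped CO2 counted by scintillation, normalized to protein. EC50 from three independent experiments in quadruplicate, mean ± SD.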

SMILES | EC50 [1] [nM] | EC50 [2] [nM] | EC50 [3] [nM] | EC50 [4] [nM]
CN(CCOc1ccc(CC2SC(=O)NC2=O)cc1)c1ccccn1 (configuration not stated) [ROSIGLITAZONE] | – | – | – | > 1000
CC/C=C\C/C=C\C/C=C\C/C=C\CC/C=C/C=C/C(=O)O | > 1000 | 32 | > 1000 | –
Cc1cc(SCc2sc(-c3ccc(C(F)(F)F)cc3)nc2C)ccc1OCC(=O)O [GW501516] | – | – | – | 0.03

Results, then the compound that gave them:

EC50 [1] [nM] | EC50 [2] [nM] | EC50 [3] [nM] | EC50 [4] [nM] | SMILES
580 | 735 | > 1000 | 31.4 | Cc1nc(-c2ccc(C(F)(F)F)cc2)sc1CSc1ccc(OC(F)C(=O)O)c(C(C)C)c1 (racemic)
290 | 710 | > 1000 | 5 | CCc1cc(SCc2sc(-c3ccc(C(F)(F)F)cc3)nc2C)ccc1OC(F)C(=O)O (racemic)
55 | 560 | > 1000 | 3.7 | Cc1cc(SCc2sc(-c3ccc(C(F)(F)F)cc3)nc2C)ccc1OC(F)C(=O)O (racemic)
